Laboratory results as given in ChEMBL document CHEMBL1926582, “Bis-chalcone analogues as potent NO production inhibitors and as cytotoxic agents” (Eur J Med Chem, 2012).
Active and inactive are the calls of the source. No cut-off for these calls is given here.

Columns and labels:
DU-145 [1] = assay: Cytotoxicity against human DU145 cells after 3 days by SRB assay; type: functional, cell-based
How it was run: (§1)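 Cell lines kept in RPMI-1640 with […], 0.25% sodium bicarbonate, 10% FBS and 100 µg/mL kanamycin. Freshly trypsinized cells seeded at 1500-7500 cells/well. Compounds added from DMSO-diluted stock, 3 days culture. Attached cells fixed with cold 50% TCA, stained with 0.4% SRB, bound dye solubilized, absorbance read at 562 nm.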

[2] = test system: Radical scavenging activity; assay: Antioxidant activity assessed as inhibition of DPPH free radical scavenging activity; type: functional
[3] = Inhibition of NOX-dependent ROS production in mouse BV2 cells by chemiluminescence assay; type: cell-based; conditions: BV-2
How it was run: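 BV2 cell homogenate (50 µg) was incubated with compound for 20 min at 37 °C in the dark. Superoxide production was started with 200 µM NADPH and chemiluminescence followed for 30 min. AUC was taken as ROS production. DPI was the positive control. IC50 given as mean ± SEM of three experiments on different days using cells from different passages.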

A549 [4] = assay: Cytotoxicity against human A549 cells after 3 days by SRB assay; type: functional, cell-based; how it was run: as §1
KB [5] = assay: Cytotoxicity against human KB cells after 3 days by SRB assay; type: functional, cell-based; how it was run: as §1
[6] = Cytotoxicity against human KBVIN cells after 3 days by SRB assay; type: functional, cell-based; how it was run: as §1
[7] = target: T1, NF-kappa-B inhibitor alpha (Mus musculus) (UniProt Q9Z1E3); assay: Inhibition of IkappaB-alpha degradation in LPS-stimulated mouse BV2 cells at 1 to 2 uM measured after 15 to 120 mins post stimulation by Western blot analysis; type: cell-based; conditions: BV-2
T1 sequence (whole entry): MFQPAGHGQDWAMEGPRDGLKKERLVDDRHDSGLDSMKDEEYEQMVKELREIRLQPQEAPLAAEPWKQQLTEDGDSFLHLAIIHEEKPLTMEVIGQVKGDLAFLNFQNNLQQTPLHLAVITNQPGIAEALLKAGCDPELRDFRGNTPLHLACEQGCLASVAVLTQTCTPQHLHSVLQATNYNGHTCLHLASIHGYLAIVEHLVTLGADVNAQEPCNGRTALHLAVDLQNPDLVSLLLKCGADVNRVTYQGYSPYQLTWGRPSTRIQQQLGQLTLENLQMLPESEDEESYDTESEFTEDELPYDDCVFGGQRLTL
How it was run: (§2)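 BV2 microglia in DMEM with 5% FBS were pretreated with compound or solvent, then stimulated with LPS 0.5 µg/mL for 15 to 120 min. Western blots were probed for iNOS, cytosolic IκBα, and cytosolic and nuclear p65. Membranes were blocked in 5% milk/PBST, primary antibody overnight at 4 °C, HRP secondary 1 h, ECL detection. Signals normalized to β-actin; at least three independent experiments.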

[8] = target: Transcription factor p65 (Mus musculus) (UniProt Q04207); assay: Inhibition of NF-kappaB p65 activation/translocation in LPS-stimulated mouse BV2 cells assessed as down regulation of iNOS at 1 to 2 uM measured after 15 to 120 mins post stimulation by Western blot analysis; type: cell-based; conditions: BV-2; how it was run: as §2
Transcription factor p65 (Mus musculus), sequence (Q04207 whole entry): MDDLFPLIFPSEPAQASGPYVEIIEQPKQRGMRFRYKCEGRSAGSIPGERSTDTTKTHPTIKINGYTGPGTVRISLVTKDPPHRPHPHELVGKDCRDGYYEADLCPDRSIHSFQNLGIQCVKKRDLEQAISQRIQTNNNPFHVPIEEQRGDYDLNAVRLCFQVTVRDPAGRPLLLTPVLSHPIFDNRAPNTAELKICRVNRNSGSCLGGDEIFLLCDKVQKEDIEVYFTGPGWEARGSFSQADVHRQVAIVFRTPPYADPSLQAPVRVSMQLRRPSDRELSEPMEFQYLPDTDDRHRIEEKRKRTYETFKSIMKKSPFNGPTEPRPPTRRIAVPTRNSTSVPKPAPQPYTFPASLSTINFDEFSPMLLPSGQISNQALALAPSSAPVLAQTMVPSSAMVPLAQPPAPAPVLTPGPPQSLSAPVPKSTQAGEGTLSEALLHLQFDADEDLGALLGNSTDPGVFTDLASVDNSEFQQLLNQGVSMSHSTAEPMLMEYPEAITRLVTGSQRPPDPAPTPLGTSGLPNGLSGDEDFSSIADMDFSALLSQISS

KB [9] = assay: Growth inhibition of human KB cells at 20 ug/mL after 3 days by SRB assay; type: functional; conditions: 72 h, read-out: GI
How it was run: (§3)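 Cells grown in RPMI-1640 (10% FBS, HEPES, bicarbonate, kanamycin), trypsinized and seeded at 1500-7500 cells/well. Compound given from DMSO-diluted stock, 3 days culture. Cells fixed with cold 50% trichloroacetic acid, stained with 0.4% sulforhodamine B, dye solubilized and absorbance measured at 562 nm.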

DU-145 [10] = assay: Growth inhibition of human DU145 cells at 20 ug/mL after 3 days by SRB assay; type: functional; conditions: DU-145, 72 h, read-out: GI; how it was run: as §3
A549 [11] = assay: Growth inhibition of human A549 cells at 20 ug/mL after 3 days by SRB assay; type: functional; conditions: A549, 72 h, read-out: GI; how it was run: as §3
[12] = Growth inhibition of human KBVIN cells at 20 ug/mL after 3 days by SRB assay; type: functional; conditions: 72 h, read-out: GI; how it was run: as §3
[13] = target: T1, NF-kappa-B inhibitor alpha (Mus musculus); assay: Inhibition of IkappaB-alpha degradation in LPS-stimulated mouse BV2 cells at 2 to 4 uM measured after 15 to 120 mins post stimulation by Western blot analysis; type: cell-based; conditions: BV-2; how it was run: as §2
[14] = target: Transcription factor p65 (Mus musculus) (UniProt Q04207); assay: Inhibition of NF-kappaB p65 activation/translocation in LPS-stimulated mouse BV2 cells assessed as down regulation of iNOS at 2 to 4 uM measured after 15 to 120 mins post stimulation by Western blot analysis; type: cell-based; conditions: BV-2; how it was run: as §2
[15] = Homo sapiens, DU-145, 72 h, read-out: EC50
[16] = Homo sapiens, A549, 72 h, read-out: EC50
[17] = Homo sapiens, KB, 72 h, read-out: EC50
[18] = Homo sapiens, KBVIN, 72 h, read-out: EC50

| IC50 [2] | IC50 [3] [µM] | Compound | EC50 (DU-145 [1]; [15]) [µM] | EC50 (A549 [4]; [16]) [µM] | EC50 (KB [5]; [17]) [µM] | EC50 [6, 18] [µM] | EC50 (DU-145 [1]; du-145) | EC50 (A549 [4]; a549) | EC50 (KB [5]; kb) | EC50 ([6]; kbvin) | also measured |
| --- | --- | --- | --- | --- | --- | --- | --- | --- | --- | --- | --- |
| Not Active | 72 | CC(=O)c1cc(C(=O)/C=C/c2ccc3c(c2)OCO3)c(O)cc1O | 16.3 | 19.4 | 17.2 | 17.2 |  |  |  |  |  |
| Not Active | 49.6 | O=C(/C=C/c1ccco1)c1cc(C(=O)/C=C/c2ccco2)c(O)cc1O |  |  |  |  | Not Active | Not Active | Not Active | Not Active |  |
| Not Active | 49.1 | COc1ccc(/C=C/C(=O)c2cc(C(=O)/C=C/c3ccc(OC)c(OC)c3)c(O)cc2O)cc1OC | 8.63 | 9.14 | 8.18 | 7.02 |  |  |  |  | inhibition [7]: Active; inhibition [8]: Active |
| Not Active | 73 | COc1cc(OC)c(OC)cc1/C=C/C(=O)c1cc(C(C)=O)c(O)cc1O |  |  |  |  | Not Active | Not Active | Not Active | Not Active |  |
| Not Active | 122 | O=C(/C=C/c1ccccc1)c1cc(C(=O)/C=C/c2ccccc2)c(O)cc1O | 1.7 | 4.08 | 1.62 | 1.57 |  |  |  |  |  |
| Not Active | 120 | CC(=O)c1cc(C(=O)/C=C/C=C/c2ccccc2)c(O)cc1O |  |  |  |  | Not Active | Not Active | Not Active | Not Active |  |
| Not Active | 150 | COc1ccc(/C=C/C(=O)c2cc(C(=O)/C=C/c3ccc(OC)cc3)c(O)cc2O)cc1 |  |  |  | 34 |  |  |  |  | inhibition of growth at 20 µg/mL (KB [9]): < 50%; inhibition of growth at 20 µg/mL (DU-145 [10]): < 50%; inhibition of growth at 20 µg/mL (A549 [11]): < 50% |
| Not Active | 76.8 | O=C(/C=C/c1ccccn1)c1cc(C(=O)/C=C/c2ccccn2)c(O)cc1O | 2.85 | 13.7 | 2.93 | 11 |  |  |  |  |  |
| Not Active | 70.9 | COc1ccc(/C=C/C(=O)c2cc(C(=O)/C=C/c3ccc(OC)c(OC)c3OC)c(O)cc2O)c(OC)c1OC |  |  |  |  | Not Active | Not Active | Not Active | Not Active |  |
| Not Active | 81.4 | Cc1ccsc1/C=C/C(=O)c1cc(C(=O)/C=C/c2sccc2C)c(O)cc1O |  |  |  |  | Not Active | Not Active | Not Active | Not Active |  |
| Not Active | 95 | COc1ccc(OC)c(/C=C/C(=O)c2cc(C(=O)/C=C/c3cc(OC)ccc3OC)c(O)cc2O)c1 |  |  | 40.1 |  |  |  |  |  | inhibition of growth at 20 µg/mL (DU-145 [10]): < 50%; inhibition of growth at 20 µg/mL (A549 [11]): < 50%; inhibition of growth at 20 µg/mL [12]: < 50% |
|  |  | Cc1c(C)c2c(c(C)c1O)CCC(C)(C(=O)O)O2 (configuration not stated) [TROLOX] |  |  |  |  |  |  |  |  | IC50 ([2]; read-out: IC50): 30.2 µM |
| Not Active | 60.4 | Cc1ccc(/C=C/C(=O)c2cc(C(=O)/C=C/c3ccc(C)o3)c(O)cc2O)o1 |  |  |  |  | Not Active | Not Active | Not Active | Not Active |  |
| Not Active | 127 | COc1cccc(/C=C/C(=O)c2cc(C(=O)/C=C/c3cccc(OC)c3)c(O)cc2O)c1 | 1.86 | 8.76 | 2.88 | 2.07 |  |  |  |  |  |
| Not Active | 89 | COc1cccc(/C=C/C(=O)c2cc(C(=O)/C=C/c3cccc(OC)c3OC)c(O)cc2O)c1OC | 2.45 | 4.38 | 2.06 | 5.14 |  |  |  |  | inhibition [13]: Active; inhibition [14]: Active |

| Compound | IC50 [2] | IC50 [3] [µM] | EC50 (DU-145 [1]; [15]) [µM] | EC50 (A549 [4]; [16]) [µM] | EC50 (KB [5]; [17]) [µM] | EC50 [6, 18] [µM] | EC50 (DU-145 [1]; du-145) | EC50 (A549 [4]; a549) | EC50 (KB [5]; kb) | EC50 ([6]; kbvin) | also measured |
| --- | --- | --- | --- | --- | --- | --- | --- | --- | --- | --- | --- |
| c1ccc2c(c1)[I+]c1ccccc1-2 [DIPHENYLENEIODONIUM] | Not Active | 0.65 |  |  |  |  |  |  |  |  |  |
| COC(=O)[C@@H](N)CCCNC(=N)N[N+](=O)[O-] [L-NAME] | Not Active |  |  |  |  |  |  |  |  |  |  |
